# Tested on: Fibroblast
# Assay: Multiplex assay against human fibroblast
# Assay type: toxicity, cell-based
# Method in brief: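 Per cents of healthy-nucleus cells form the tubulin, mitochondrial-mass and membrane-permeability phenotype values. Live cells were stained at seeding with Hoechst33342, BioTracker Green Microtubule Cytoskeleton Dye, MitoTracker Red and Annexin V Alexa Fluor 680. After compound addition they were imaged on a CQ1 microscope at 37°C and 5% CO2, and CellPathfinder machine-learning gating split them into Hoechst high-intensity objects or normal cells, normal cells into healthy, pyknosed or fragmented nuclei, and pyknosed cells into mitotic or apoptotic.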
# [1] = 12 h, 1 µM, compound concentration 1 uM, replicate 1
# [2] = 12 h, 1 µM, compound concentration 1 uM, replicate 2
# [3] = 12 h, 10 µM, compound concentration 10 uM, replicate 1
# [4] = 12 h, 10 µM, compound concentration 10 uM, replicate 2
# [5] = 24 h, 1 µM, compound concentration 1 uM, replicate 1
# [6] = 24 h, 1 µM, compound concentration 1 uM, replicate 2
# [7] = 24 h, 10 µM, compound concentration 10 uM, replicate 1
# [8] = 24 h, 10 µM, compound concentration 10 uM, replicate 2
# [9] = 48 h, 1 µM, compound concentration 1 uM, replicate 1
# [10] = 48 h, 1 µM, compound concentration 1 uM, replicate 2
# [11] = 48 h, 10 µM, compound concentration 10 uM, replicate 1
# [12] = 48 h, 10 µM, compound concentration 10 uM, replicate 2
smiles,measurement,setting,value
CC(C)OC(=O)N1CCC(Oc2ncnc3c2cnn3-c2ccc(S(C)(=O)=O)cc2F)CC1,Population Apoptotic (%),[1],64%
same,Population Fragmented Nuclei (%),[1],27%
same,Population Healthy Nuclei (%),[1],50%
same,Population Hoechst High Intensity Objects (%),[1],13%
same,Population Membrane Permeable-Phenotype (%),[1],27%
same,Population Mitochondria Different-Phenotype (%),[1],0%
same,Population Mitotic Cells (%),[1],35%
same,Population Normal (%),[1],86%
same,Population Pyknosed Nuclei (%),[1],22%
same,Population Tubulin-Different-Phenotype (%),[1],24%
same,Total Cell Count,[1],86
same,Population Apoptotic (%),[2],33%
same,Population Fragmented Nuclei (%),[2],5%
same,Population Healthy Nuclei (%),[2],91%
same,Population Hoechst High Intensity Objects (%),[2],7%
same,Population Membrane Permeable-Phenotype (%),[2],4%
same,Population Mitochondria Different-Phenotype (%),[2],8%
same,Population Mitotic Cells (%),[2],66%
same,Population Normal (%),[2],92%
same,Population Pyknosed Nuclei (%),[2],3%
same,Population Tubulin-Different-Phenotype (%),[2],7%
same,Total Cell Count,[2],97
same,Population Apoptotic (%),[3],58%
same,Population Fragmented Nuclei (%),[3],21%
same,Population Healthy Nuclei (%),[3],43%
same,Population Hoechst High Intensity Objects (%),[3],10%
same,Population Membrane Permeable-Phenotype (%),[3],17%
same,Population Mitochondria Different-Phenotype (%),[3],22%
same,Population Mitotic Cells (%),[3],41%
same,Population Normal (%),[3],89%
same,Population Pyknosed Nuclei (%),[3],34%
same,Population Tubulin-Different-Phenotype (%),[3],58%
same,Total Cell Count,[3],164
same,Population Apoptotic (%),[4],18%
same,Population Fragmented Nuclei (%),[4],5%
same,Population Healthy Nuclei (%),[4],77%
same,Population Hoechst High Intensity Objects (%),[4],6%
same,Population Membrane Permeable-Phenotype (%),[4],0%
same,Population Mitochondria Different-Phenotype (%),[4],5%
same,Population Mitotic Cells (%),[4],81%
same,Population Normal (%),[4],93%
same,Population Pyknosed Nuclei (%),[4],16%
same,Population Tubulin-Different-Phenotype (%),[4],28%
same,Total Cell Count,[4],72
same,Population Apoptotic (%),[5],66%
same,Population Fragmented Nuclei (%),[5],20%
same,Population Healthy Nuclei (%),[5],58%
same,Population Hoechst High Intensity Objects (%),[5],13%
same,Population Membrane Permeable-Phenotype (%),[5],33%
same,Population Mitochondria Different-Phenotype (%),[5],4%
same,Population Mitotic Cells (%),[5],33%
same,Population Normal (%),[5],86%
same,Population Pyknosed Nuclei (%),[5],20%
same,Population Tubulin-Different-Phenotype (%),[5],45%
same,Total Cell Count,[5],83
same,Population Apoptotic (%),[6],50%
same,Population Fragmented Nuclei (%),[6],4%
same,Population Healthy Nuclei (%),[6],86%
same,Population Hoechst High Intensity Objects (%),[6],2%
same,Population Membrane Permeable-Phenotype (%),[6],5%
same,Population Mitotic Cells (%),[6],50%
same,Population Normal (%),[6],97%
same,Population Pyknosed Nuclei (%),[6],8%
same,Population Tubulin-Different-Phenotype (%),[6],9%
same,Total Cell Count,[6],116
same,Population Apoptotic (%),[7],43%
same,Population Fragmented Nuclei (%),[7],24%
same,Population Healthy Nuclei (%),[7],48%
same,Population Hoechst High Intensity Objects (%),[7],12%
same,Population Membrane Permeable-Phenotype (%),[7],30%
same,Population Mitochondria Different-Phenotype (%),[7],16%
same,Population Mitotic Cells (%),[7],56%
same,Population Normal (%),[7],87%
same,Population Pyknosed Nuclei (%),[7],27%
same,Population Tubulin-Different-Phenotype (%),[7],72%
same,Total Cell Count,[7],156
same,Population Apoptotic (%),[8],33%
same,Population Fragmented Nuclei (%),[8],5%
same,Population Healthy Nuclei (%),[8],87%
same,Population Hoechst High Intensity Objects (%),[8],2%
same,Population Membrane Permeable-Phenotype (%),[8],1%
same,Population Mitochondria Different-Phenotype (%),[8],2%
same,Population Mitotic Cells (%),[8],66%
same,Population Normal (%),[8],97%
same,Population Pyknosed Nuclei (%),[8],6%
same,Population Tubulin-Different-Phenotype (%),[8],31%
same,Total Cell Count,[8],93
same,Population Apoptotic (%),[9],77%
same,Population Fragmented Nuclei (%),[9],35%
same,Population Healthy Nuclei (%),[9],52%
same,Population Hoechst High Intensity Objects (%),[9],25%
same,Population Membrane Permeable-Phenotype (%),[9],28%
same,Population Mitochondria Different-Phenotype (%),[9],0%
same,Population Mitotic Cells (%),[9],22%
same,Population Normal (%),[9],74%
same,Population Pyknosed Nuclei (%),[9],12%
same,Population Tubulin-Different-Phenotype (%),[9],35%
same,Total Cell Count,[9],99
same,Population Apoptotic (%),[10],0%
same,Population Fragmented Nuclei (%),[10],25%
same,Population Healthy Nuclei (%),[10],74%
same,Population Hoechst High Intensity Objects (%),[10],13%
same,Population Membrane Permeable-Phenotype (%),[10],31%
same,Population Mitochondria Different-Phenotype (%),[10],2%
same,Population Mitotic Cells (%),[10],0%
same,Population Normal (%),[10],86%
same,Population Pyknosed Nuclei (%),[10],0%
same,Population Tubulin-Different-Phenotype (%),[10],44%
same,Total Cell Count,[10],73
same,Population Apoptotic (%),[11],46%
same,Population Fragmented Nuclei (%),[11],24%
same,Population Healthy Nuclei (%),[11],51%
same,Population Hoechst High Intensity Objects (%),[11],17%
same,Population Membrane Permeable-Phenotype (%),[11],29%
same,Population Mitochondria Different-Phenotype (%),[11],14%
same,Population Mitotic Cells (%),[11],53%
same,Population Normal (%),[11],82%
same,Population Pyknosed Nuclei (%),[11],23%
same,Population Tubulin-Different-Phenotype (%),[11],73%
same,Total Cell Count,[11],143
same,Population Apoptotic (%),[12],66%
same,Population Fragmented Nuclei (%),[12],22%
same,Population Healthy Nuclei (%),[12],73%
same,Population Hoechst High Intensity Objects (%),[12],7%
same,Population Membrane Permeable-Phenotype (%),[12],14%
same,Population Mitochondria Different-Phenotype (%),[12],4%
same,Population Mitotic Cells (%),[12],33%
same,Population Normal (%),[12],92%
same,Population Pyknosed Nuclei (%),[12],3%
same,Population Tubulin-Different-Phenotype (%),[12],44%
same,Total Cell Count,[12],99

# Reference: ChEMBL document CHEMBL4689842, “EUbOPEN Chemogenomics Library wave 1” (2021)
